# Activity calls are given as the source filed them. The rule behind the calls is not given here. Square brackets hold non-standard residues; d marks the D form. Peptide text beside a SMILES is read from it. * marks the point of attachment. ξ: configuration not given here. X1 = CCCCCCCCCCCCCCCC(=O)OCC(C*)OC(=O)CCCCCCCCCCCCCCC; Palmitoyl = CCCCCCCCCCCCCCCC(=O)*; ξC = NC(CS)C(=O)O
# Key:
# Homo sapiens [1] = organism: Homo sapiens; assay: Agonist activity at human TLR2/TLR1 V339A mutant expressed in HEK293T cells coexpressing NF-kappaB-driven luciferase reporter at 100 nM after 6 hrs by luciferase reporter gene assay; format: cell-based
# In short: (§1)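 HEK293T cells stably carrying an NF-κB-driven luciferase reporter, in DMEM, were plated 18 h before transfection. They were co-transfected by lipofection with WT or point-mutant human TLR(2–1) and TLR(1–2) ectodomain/TIR-swap chimeras, and expression was checked by immunoblot. After 24 h, cells were stimulated for 6 h with 100 nM agonist or 20 or 50 ng/mL Pam3CSK4, then lysed for a luciferase read-out.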
# Homo sapiens [2] = organism: Homo sapiens; assay: Agonist activity at human TLR1/TLR2 L328A mutant expressed in HEK293T cells coexpressing NF-kappaB-driven luciferase reporter at 100 nM after 6 hrs by luciferase reporter gene assay; format: cell-based; in short: as §1
# Homo sapiens [3] = organism: Homo sapiens; assay: Agonist activity at human TLR2/TLR1 Y320A mutant expressed in HEK293T cells coexpressing NF-kappaB-driven luciferase reporter at 100 nM after 6 hrs by luciferase reporter gene assay; format: cell-based; in short: as §1
# Homo sapiens [4] = organism: Homo sapiens; assay: Agonist activity at human TLR1/TLR2 Y323A mutant expressed in HEK293T cells coexpressing NF-kappaB-driven luciferase reporter at 100 nM after 6 hrs by luciferase reporter gene assay; format: cell-based; in short: as §1
# Homo sapiens [5] = organism: Homo sapiens; assay: Agonist activity at human TLR1/TLR2 Y376 mutant expressed in HEK293T cells coexpressing NF-kappaB-driven luciferase reporter at 100 nM after 6 hrs by luciferase reporter gene assay; format: cell-based; in short: as §1
# Homo sapiens [6] = organism: Homo sapiens; assay: Agonist activity at human TLR1/TLR2 L350A mutant expressed in HEK293T cells coexpressing NF-kappaB-driven luciferase reporter at 100 nM after 6 hrs by luciferase reporter gene assay; format: cell-based; in short: as §1
# Homo sapiens [7] = organism: Homo sapiens; assay: Agonist activity at human TLR1/TLR2 V348A mutant expressed in HEK293T cells coexpressing NF-kappaB-driven luciferase reporter at 100 nM after 6 hrs by luciferase reporter gene assay; format: cell-based; in short: as §1
# Homo sapiens [8] = organism: Homo sapiens; assay: Agonist activity at human TLR1/TLR2 D327A mutant expressed in HEK293T cells coexpressing NF-kappaB-driven luciferase reporter at 100 nM after 6 hrs by luciferase reporter gene assay; format: cell-based; in short: as §1
# Homo sapiens [9] = organism: Homo sapiens; assay: Agonist activity at human TLR2/TLR1 F312A mutant expressed in HEK293T cells coexpressing NF-kappaB-driven luciferase reporter at 100 nM after 6 hrs by luciferase reporter gene assay; format: cell-based; in short: as §1
# [10] = biological target: T1, Toll-like receptor 1 (Homo sapiens) (UniProt Q15399); assay: Induction of human TLR1 homodimerization expressed in insect Hi5 cells by size exclusion chromatography
# T1 sequence (whole entry): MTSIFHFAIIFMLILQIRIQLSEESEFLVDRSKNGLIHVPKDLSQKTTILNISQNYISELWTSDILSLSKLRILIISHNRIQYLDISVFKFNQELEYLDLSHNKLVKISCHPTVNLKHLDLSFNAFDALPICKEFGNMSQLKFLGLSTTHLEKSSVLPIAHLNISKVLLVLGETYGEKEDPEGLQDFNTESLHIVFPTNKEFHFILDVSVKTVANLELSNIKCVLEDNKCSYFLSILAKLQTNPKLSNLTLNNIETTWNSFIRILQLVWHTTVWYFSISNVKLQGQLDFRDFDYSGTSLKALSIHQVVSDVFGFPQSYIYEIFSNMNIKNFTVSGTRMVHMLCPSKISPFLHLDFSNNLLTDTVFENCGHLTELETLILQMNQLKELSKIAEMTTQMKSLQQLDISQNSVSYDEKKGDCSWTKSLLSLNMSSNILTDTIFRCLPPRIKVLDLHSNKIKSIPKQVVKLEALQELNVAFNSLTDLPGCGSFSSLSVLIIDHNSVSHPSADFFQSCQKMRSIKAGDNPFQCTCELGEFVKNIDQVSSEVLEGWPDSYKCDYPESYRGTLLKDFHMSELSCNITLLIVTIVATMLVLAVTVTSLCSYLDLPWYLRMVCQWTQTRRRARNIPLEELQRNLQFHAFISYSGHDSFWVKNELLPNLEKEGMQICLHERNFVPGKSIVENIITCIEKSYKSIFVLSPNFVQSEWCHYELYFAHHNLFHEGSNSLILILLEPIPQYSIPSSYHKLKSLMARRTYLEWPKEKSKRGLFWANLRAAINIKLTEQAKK
# In short: (§2)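 Human TLR1 and TLR2 ectodomains were made in Hi5 insect cells, partially deglycosylated, and had the protein A tag cleaved by thrombin before purification. Protein at 1 μM (each alone, or both together) was incubated with 30 μM ligand in 25 mM HEPES pH 8.0, 150 mM NaCl, 10% DMSO for 4 h at room temperature. Dimer formation was then analysed by analytical gel filtration on Superdex 200.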
# Homo sapiens [11] = organism: Homo sapiens; assay: Agonist activity at human TLR2/TLR1 W258A mutant expressed in HEK293T cells coexpressing NF-kappaB-driven luciferase reporter at 100 nM after 6 hrs by luciferase reporter gene assay; format: cell-based; in short: as §1
# Homo sapiens [12] = organism: Homo sapiens; assay: Agonist activity at human TLR2/TLR1 H340A mutant expressed in HEK293T cells coexpressing NF-kappaB-driven luciferase reporter at 100 nM after 6 hrs by luciferase reporter gene assay; format: cell-based; in short: as §1
# Homo sapiens [13] = organism: Homo sapiens; assay: Agonist activity at human TLR1/TLR2 F349A mutant expressed in HEK293T cells coexpressing NF-kappaB-driven luciferase reporter at 100 nM after 6 hrs by luciferase reporter gene assay; format: cell-based; in short: as §1
# Homo sapiens [14] = organism: Homo sapiens; assay: Agonist activity at human TLR2/TLR1 I319A mutant expressed in HEK293T cells coexpressing NF-kappaB-driven luciferase reporter at 100 nM after 6 hrs by luciferase reporter gene assay; format: cell-based; in short: as §1
# Homo sapiens [15] = organism: Homo sapiens; assay: Agonist activity at human TLR1/TLR2 Y325A mutant expressed in HEK293T cells coexpressing NF-kappaB-driven luciferase reporter at 100 nM after 6 hrs by luciferase reporter gene assay; format: cell-based; in short: as §1
# Homo sapiens [16] = organism: Homo sapiens; assay: Agonist activity at human TLR2/TLR1 F314A mutant expressed in HEK293T cells coexpressing NF-kappaB-driven luciferase reporter at 100 nM after 6 hrs by luciferase reporter gene assay; format: cell-based; in short: as §1
# Homo sapiens [17] = organism: Homo sapiens; assay: Agonist activity at human TLR1/TLR2 Y332A mutant expressed in HEK293T cells coexpressing NF-kappaB-driven luciferase reporter at 100 nM after 6 hrs by luciferase reporter gene assay; format: cell-based; in short: as §1
# [18] = biological target: T2, Toll-like receptor 1/2 (Homo sapiens) (UniProt O60603+Q15399); assay: Antagonist activity at TLR2/TLR1 in human THP1 cells assessed as reduction in diprovoci-induced TNF production at 50 uM pre-incubated for 1 hr before diprovocim stimulation for 4 hrs by ELISA method; format: cell-based
# [19] = biological target: T2, Toll-like receptor 1/2 (Homo sapiens); assay: Antagonist activity at TLR2/TLR1 in human THP1 cells assessed as reduction in diprovoci-induced TNF production at 5 uM pre-incubated for 1 hr before diprovocim stimulation for 4 hrs by ELISA method; format: cell-based
# Homo sapiens [20] = organism: Homo sapiens; assay: Agonist activity at human TLR2/TLR1 I319A mutant expressed in HEK293T cells coexpressing NF-kappaB-driven luciferase reporter at 50 ng/ml after 6 hrs by luciferase reporter gene assay; format: cell-based; in short: as §1
# Homo sapiens [21] = organism: Homo sapiens; assay: Agonist activity at human TLR2/TLR1 H340A mutant expressed in HEK293T cells coexpressing NF-kappaB-driven luciferase reporter at 50 ng/ml after 6 hrs by luciferase reporter gene assay; format: cell-based; in short: as §1
# Homo sapiens [22] = organism: Homo sapiens; assay: Agonist activity at human TLR2/TLR1 W258A mutant expressed in HEK293T cells coexpressing NF-kappaB-driven luciferase reporter at 50 ng/ml after 6 hrs by luciferase reporter gene assay; format: cell-based; in short: as §1
# Homo sapiens [23] = organism: Homo sapiens; assay: Agonist activity at human TLR1/TLR2 Y323A mutant expressed in HEK293T cells coexpressing NF-kappaB-driven luciferase reporter at 20 ng/ml after 6 hrs by luciferase reporter gene assay; format: cell-based; in short: as §1
# Homo sapiens [24] = organism: Homo sapiens; assay: Agonist activity at human TLR1/TLR2 F349A mutant expressed in HEK293T cells coexpressing NF-kappaB-driven luciferase reporter at 20 ng/ml after 6 hrs by luciferase reporter gene assay; format: cell-based; in short: as §1
# Homo sapiens [25] = organism: Homo sapiens; assay: Agonist activity at human TLR1/TLR2 D327A mutant expressed in HEK293T cells coexpressing NF-kappaB-driven luciferase reporter at 20 ng/ml after 6 hrs by luciferase reporter gene assay; format: cell-based; in short: as §1
# Homo sapiens [26] = organism: Homo sapiens; assay: Agonist activity at human TLR2/TLR1 F312A mutant expressed in HEK293T cells coexpressing NF-kappaB-driven luciferase reporter at 50 ng/ml after 6 hrs by luciferase reporter gene assay; format: cell-based; in short: as §1
# Homo sapiens [27] = organism: Homo sapiens; assay: Agonist activity at human TLR1/TLR2 Y332A mutant expressed in HEK293T cells coexpressing NF-kappaB-driven luciferase reporter at 20 ng/ml after 6 hrs by luciferase reporter gene assay; format: cell-based; in short: as §1
# Homo sapiens [28] = organism: Homo sapiens; assay: Agonist activity at human TLR2/TLR1 V339A mutant expressed in HEK293T cells coexpressing NF-kappaB-driven luciferase reporter at 50 ng/ml after 6 hrs by luciferase reporter gene assay; format: cell-based; in short: as §1
# Homo sapiens [29] = organism: Homo sapiens; assay: Agonist activity at human TLR1/TLR2 V348A mutant expressed in HEK293T cells coexpressing NF-kappaB-driven luciferase reporter at 20 ng/ml after 6 hrs by luciferase reporter gene assay; format: cell-based; in short: as §1
# Homo sapiens [30] = organism: Homo sapiens; assay: Agonist activity at human TLR1/TLR2 Y325A mutant expressed in HEK293T cells coexpressing NF-kappaB-driven luciferase reporter at 20 ng/ml after 6 hrs by luciferase reporter gene assay; format: cell-based; in short: as §1
# Homo sapiens [31] = organism: Homo sapiens; assay: Agonist activity at human TLR2/TLR1 F314A mutant expressed in HEK293T cells coexpressing NF-kappaB-driven luciferase reporter at 50 ng/ml after 6 hrs by luciferase reporter gene assay; format: cell-based; in short: as §1
# Homo sapiens [32] = organism: Homo sapiens; assay: Agonist activity at human TLR2/TLR1 Y320A mutant expressed in HEK293T cells coexpressing NF-kappaB-driven luciferase reporter at 50 ng/ml after 6 hrs by luciferase reporter gene assay; format: cell-based; in short: as §1
# Homo sapiens [33] = organism: Homo sapiens; assay: Agonist activity at human TLR1/TLR2 L328A mutant expressed in HEK293T cells coexpressing NF-kappaB-driven luciferase reporter at 20 ng/ml after 6 hrs by luciferase reporter gene assay; format: cell-based; in short: as §1
# [34] = biological target: T2, Toll-like receptor 1/2 (Homo sapiens); assay: Induction of human TLR2/TLR1 heterodimerization expressed in insect Hi5 cells by size exclusion chromatography; in short: as §2
# Homo sapiens [35] = organism: Homo sapiens; assay: Agonist activity at human TLR1/TLR2 L350A mutant expressed in HEK293T cells coexpressing NF-kappaB-driven luciferase reporter at 20 ng/ml after 6 hrs by luciferase reporter gene assay; format: cell-based; in short: as §1
# [36] = biological target: Toll-like receptor 2 (Homo sapiens) (UniProt O60603); assay: Induction of human TLR2 homodimerization expressed in insect Hi5 cells by size exclusion chromatography; in short: as §2
# Homo sapiens [37] = organism: Homo sapiens; assay: Agonist activity at human TLR1/TLR2 Y376 mutant expressed in HEK293T cells coexpressing NF-kappaB-driven luciferase reporter at 20 ng/ml after 6 hrs by luciferase reporter gene assay; format: cell-based; in short: as §1
# Chain of Toll-like receptor 2 (Homo sapiens) (O60603 whole entry): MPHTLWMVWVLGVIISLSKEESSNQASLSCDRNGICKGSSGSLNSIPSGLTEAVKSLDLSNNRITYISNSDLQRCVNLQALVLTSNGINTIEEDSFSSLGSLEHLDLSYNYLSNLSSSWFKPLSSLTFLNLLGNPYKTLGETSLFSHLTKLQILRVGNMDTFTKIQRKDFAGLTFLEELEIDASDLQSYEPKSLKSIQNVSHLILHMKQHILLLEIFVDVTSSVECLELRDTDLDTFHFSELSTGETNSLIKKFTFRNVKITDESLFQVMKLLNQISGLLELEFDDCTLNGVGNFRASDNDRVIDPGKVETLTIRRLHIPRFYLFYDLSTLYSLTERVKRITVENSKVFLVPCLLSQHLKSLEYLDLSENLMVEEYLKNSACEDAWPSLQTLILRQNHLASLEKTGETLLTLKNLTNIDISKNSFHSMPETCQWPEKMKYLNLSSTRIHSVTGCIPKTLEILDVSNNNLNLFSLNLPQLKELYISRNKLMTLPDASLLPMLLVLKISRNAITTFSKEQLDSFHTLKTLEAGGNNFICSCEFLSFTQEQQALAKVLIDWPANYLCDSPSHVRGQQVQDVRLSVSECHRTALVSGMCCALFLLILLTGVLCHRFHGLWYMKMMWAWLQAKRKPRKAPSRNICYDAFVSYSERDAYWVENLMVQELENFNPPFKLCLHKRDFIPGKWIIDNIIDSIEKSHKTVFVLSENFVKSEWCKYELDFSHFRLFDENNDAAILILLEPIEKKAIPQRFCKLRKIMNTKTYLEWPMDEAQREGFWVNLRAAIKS
smiles,measurement,setting,value
O=C(N[C@H]1C[C@@H]1c1ccccc1)[C@@H]1CN(C(=O)c2ccc(C(=O)N3C[C@@H](C(=O)N[C@H]4C[C@@H]4c4ccccc4)[C@H](C(=O)N[C@H]4C[C@@H]4c4ccccc4)C3)cc2)C[C@H]1C(=O)N[C@H]1C[C@@H]1c1ccccc1,Activity,Homo sapiens [1],inactive
same,Activity,Homo sapiens [2],Active
same,Activity,Homo sapiens [3],inactive
same,Activity,Homo sapiens [4],inactive
same,Activity,Homo sapiens [5],Active
same,Activity,Homo sapiens [6],Active
same,Activity,Homo sapiens [7],inactive
same,Activity,Homo sapiens [8],Active
same,Activity,Homo sapiens [9],Active
same,Activity,[10],inactive
same,Activity,Homo sapiens [11],inactive
same,Activity,Homo sapiens [12],inactive
same,Activity,Homo sapiens [13],inactive
same,Activity,Homo sapiens [14],inactive
same,Activity,Homo sapiens [15],inactive
same,Activity,Homo sapiens [16],Active
same,Activity,Homo sapiens [17],Active
O=C(N[C@H]1C[C@@H]1c1ccccc1)[C@@H]1CN(C(=O)c2ccccc2)C[C@H]1C(=O)N[C@H]1C[C@@H]1c1ccccc1,inhibition,[18],Active
same,inhibition,[19],Active
CCCCCCCCCCCCCCCC(=O)NC(CSCC(COC(=O)CCCCCCCCCCCCCCC)OC(=O)CCCCCCCCCCCCCCC)C(=O)N[C@@H](CO)C(=O)N[C@@H](CCCCN)C(=O)N[C@@H](CCCCN)C(=O)N[C@@H](CCCCN)C(=O)N[C@@H](CCCCN)C(=O)O (stereo partly drawn) (Palmitoyl-[ξC](X1)SKKKK-OH),Activity,Homo sapiens [20],inactive
same,Activity,Homo sapiens [21],inactive
same,Activity,Homo sapiens [22],inactive
same,Activity,Homo sapiens [23],inactive
same,Activity,Homo sapiens [24],inactive
same,Activity,Homo sapiens [25],inactive
same,Activity,Homo sapiens [26],inactive
same,Activity,Homo sapiens [27],inactive
same,Activity,Homo sapiens [28],inactive
same,Activity,Homo sapiens [29],inactive
same,Activity,Homo sapiens [30],inactive
same,Activity,[10],inactive
same,Activity,Homo sapiens [31],inactive
same,Activity,Homo sapiens [32],inactive
same,Activity,Homo sapiens [33],inactive
same,Activity,[34],Active
same,Activity,Homo sapiens [35],inactive
same,Activity,[36],inactive
same,Activity,Homo sapiens [37],inactive

# Reference: ChEMBL document CHEMBL4392821
